Values joined by “and” are separate entries in the source; they are usually repeats but may differ in a detail not shown here. Equal values may be shown once.
Tests used:
Rattus norvegicus [1] = test: Biodistribution in Rat lung after 24 hours of iv administration; format: ADME, organism-based; details: in vivo
Procedure, shortened: (§1)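 125I-labeled compound solubilized in normal saline with Tween-20 and given iv to rats, about 5-30 μCi (9-83 μg) per animal. Three to five rats per time point. Rats killed by exsanguination under ether anesthesia at 5 min, 30 min or 24 h. Organs minced, blotted free of blood and counted for radioiodine. Lines with "per g" are % administered dose per gram ± SEM.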

Rattus norvegicus [2] = test: Biodistribution in Rat blood after 24 hours of iv administration; format: ADME, organism-based; details: in vivo; procedure, shortened: as §1
Rattus norvegicus [3] = test: Compound (125I labeled) was evaluated for the total radioactivity in albumin at 30 min after intravenous administration.; format: functional; parameters: concentration or dose not given beside the values
Procedure, shortened: (§2)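 Rat plasma taken 5 or 30 min after iv dosing of 125I-labeled compound (saline/Tween-20) and run on polyacrylamide gel electrophoresis. Gels sectioned and each section gamma-counted. Radioactivity in each band (stacking gel, lipoproteins, albumin, below-albumin) is given as % of total radioactivity applied to the gel.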

Rattus norvegicus [4] = test: Biodistribution in Rat blood after 5 minutes of iv administration; format: ADME, organism-based; details: in vivo; procedure, shortened: as §1
Rattus norvegicus [5] = test: Liver radioactivity after iv administration of compound (24 h) in rats; format: functional, organism-based
Procedure, shortened: (§3)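 Rats (3-5 per time point) dosed iv with about 5-30 μCi (9-83 μg) of 125I-labeled compound in saline containing Tween-20. Killed by exsanguination under ether at 5 min, 30 min or 24 h. Liver removed, minced, blotted and counted. Values are % administered dose per organ, based on each animal's actual liver weight, ± SEM.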

Rattus norvegicus [6] = test: Biodistribution in Rat heart after 5 minutes of iv administration; format: ADME, organism-based; details: in vivo; procedure, shortened: as §1
Rattus norvegicus [7] = test: Biodistribution in Rat liver after 5 minutes of iv administration; format: ADME, organism-based; details: in vivo; procedure, shortened: as §1
Rattus norvegicus [8] = test: Evaluated for the total radioactivity in below albumin at 30 min after intravenous administration.; format: functional; procedure, shortened: as §2
Rattus norvegicus [9] = test: Compound was evaluated for the lipid soluble radioactivity extracted from rat plasma at 0.5 hr after intravenous administration.; format: functional
Procedure, shortened: (§4)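 Liver and plasma taken 0.5 or 24 h after iv dosing of 125I-labeled compound in rats (n = 3-5). Extracted by a modified Folch procedure; value is % lipid (CHCl3/MeOH)-extractable radioactivity ± SEM. Extracts run on TLC in hexane/ethyl acetate 5:2 against unlabeled standard, then 1-cm strips counted to give % parent compound.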

Rattus norvegicus [10] = test: Compound was evaluated for the lipid soluble radioactivity extracted from rat liver at 24 hr after intravenous administration.; format: functional; procedure, shortened: as §4
Rattus norvegicus [11] = test: Biodistribution in Rat heart after 24 hours of iv administration; format: ADME, organism-based; details: in vivo; procedure, shortened: as §1
Rattus norvegicus [12] = test: (§5) Biodistribution in Rat liver after 30 minutes of iv administration; format: ADME, organism-based; details: in vivo, 0.5 h; procedure, shortened: as §1
Rattus norvegicus [13] = test: Biodistribution in Rat heart after 30 minutes of iv administration; format: ADME, organism-based; details: in vivo, 0.5 h; procedure, shortened: as §1
Rattus norvegicus [14] = test: Biodistribution in Rat liver after 24 hours of iv administration; format: ADME, organism-based; details: in vivo; procedure, shortened: as §1
Rattus norvegicus [15] = test: Liver radioactivity after iv administration of compound (30 min) in rats; format: functional, organism-based; procedure, shortened: as §3
Rattus norvegicus [16] = test: Biodistribution in Rat lung after 5 minutes of iv administration; format: ADME, organism-based; details: in vivo; procedure, shortened: as §1
Rattus norvegicus [17] = test: Compound was evaluated for the lipid soluble radioactivity extracted from rat plasma at 24 hr after intravenous administration.; format: functional; procedure, shortened: as §4
Rattus norvegicus [18] = test: Compound (125I labeled) was evaluated for the total radioactivity in albumin 5 min after intravenous administration.; format: functional; parameters: concentration or dose not given beside the values; procedure, shortened: as §2
Rattus norvegicus [19] = test: Compound (125I labeled) was evaluated for the total radioactivity in high-density lipoprotein, at 30 min after intravenous administration.; format: functional; procedure, shortened: as §2
Rattus norvegicus [20] = test: Compound (125I labeled) was evaluated for the total radioactivity in low-density lipoprotein 5 min after intravenous administration.; format: functional; parameters: concentration or dose not given beside the values; procedure, shortened: as §2
Rattus norvegicus [21] = test: Compound (125I labeled) was evaluated for the total radioactivity in stacking gel at 30 min after intravenous administration.; format: functional; procedure, shortened: as §2
Rattus norvegicus [22] = test: Liver radioactivity after iv administration of compound (5 min) in rats; format: functional, organism-based; procedure, shortened: as §3
Rattus norvegicus [23] = test: as §5; format: ADME, organism-based; details: in vivo, 0.5 h; procedure, shortened: as §1; remark: listed apart in the source
Rattus norvegicus [24] = test: Compound (125I labeled) was evaluated for the total radioactivity in high-density lipoprotein 5 min after intravenous administration.; format: functional; procedure, shortened: as §2
Rattus norvegicus [25] = test: Biodistribution in Rat lung after 30 minutes of iv administration; format: ADME, organism-based; details: in vivo, 0.5 h; procedure, shortened: as §1
Rattus norvegicus [26] = test: Compound (125I labeled) was evaluated for the total radioactivity in low-density lipoprotein, at 30 min after intravenous administration.; format: functional; procedure, shortened: as §2
Rattus norvegicus [27] = test: Biodistribution in Rat blood after 30 minutes of iv administration; format: ADME, organism-based; details: in vivo, 0.5 h; procedure, shortened: as §1
Rattus norvegicus [28] = test: Compound was evaluated for the lipid soluble radioactivity extracted from rat liver at 0.5 hr after intravenous administration.; format: functional; procedure, shortened: as §4
Rattus norvegicus [29] = test: Compound (125I labeled) was evaluated for the total radioactivity in stacking gel 5 min after intravenous administration.; format: functional; procedure, shortened: as §2

SMILES | Biodistribution (Rattus norvegicus [1]) [%] | Biodistribution (Rattus norvegicus [2]) [%] | Total radioactivity (Rattus norvegicus [3]) [%] | Biodistribution (Rattus norvegicus [4]) [%] | Biodistribution (Rattus norvegicus [6]) [%] | Biodistribution (Rattus norvegicus [7]) | Parent compound (Rattus norvegicus [9]) [%] | Biodistribution (Rattus norvegicus [11]) [%] | Biodistribution (Rattus norvegicus [12]) [%] | Biodistribution (Rattus norvegicus [13]) [%] | Radioactivity (Rattus norvegicus [15]) | Biodistribution (Rattus norvegicus [16]) [%] | Total radioactivity (Rattus norvegicus [18]) [%] | Total radioactivity (Rattus norvegicus [19]) [%] | Total radioactivity (Rattus norvegicus [20]) [%] | Total radioactivity (Rattus norvegicus [21]) [%] | Radioactivity (Rattus norvegicus [22]) | Biodistribution (Rattus norvegicus [23]) [%] | Total radioactivity (Rattus norvegicus [24]) [%] | Biodistribution (Rattus norvegicus [25]) [%] | other results
Nc1c(I)cc(I)c(CCCCCCCCCCCCCCCCC(=O)OCC(COC(=O)CCCCCCCCCCCCCCCCc2c(I)cc(I)c(N)c2I)OC(=O)CCCCCCCCCCCCCCCCc2c(I)cc(I)c(N)c2I)c1I | 0.07 | 0.06 | 46.2 | 4.14 | 0.74 | 0.52% and 6.68% | 29.2 | 0.03 | 5.28 | 0.92 | 38.8 | 1.08 | 20.3 | 28.1 | 32.2 | 3.8 | 54.4 | 5.28 | 32.7 | 0.94 | Radioactivity (Rattus norvegicus [5]): 3; Total radioactivity (Rattus norvegicus [8]): 7.1% and 6.8%; Extracted (Rattus norvegicus [9]): 70.1%; Extracted (Rattus norvegicus [10]): 73.4%; Parent compound (Rattus norvegicus [10]): 9.5%; Biodistribution (Rattus norvegicus [14]): 0.14% and 0.44%; Extracted (Rattus norvegicus [17]): 54.2%; Parent compound (Rattus norvegicus [17]): 20.2%; Total radioactivity (Rattus norvegicus [26]): 15.1%; Biodistribution (Rattus norvegicus [27]): 2.1%; Extracted (Rattus norvegicus [28]): 50.7%; Parent compound (Rattus norvegicus [28]): 15.1%; Total radioactivity (Rattus norvegicus [29]): 6.4%
CCCCCCCCCCCCCCCC(=O)OC(COC(=O)CCCCCCCCCCCCCCCCc1c(I)cc(I)c(N)c1I)COC(=O)CCCCCCCCCCCCCCCCc1c(I)cc(I)c(N)c1I | 0.08 | 0.07 | 37.1 | 4.78 | 0.87 | 0.67% and 4.76% | 28.8 | 0.03 | 4.2 | 0.87 | 32.7 | 1.45 | 26.2 | 24.8 | 32.9 | 9.7 | 33.8 | 4.2 | 34.4 | 1.03 | Radioactivity (Rattus norvegicus [5]): 2.59; Extracted (Rattus norvegicus [9]): 70.9%; Extracted (Rattus norvegicus [10]): 63.5%; Parent compound (Rattus norvegicus [10]): 17.3%; Biodistribution (Rattus norvegicus [14]): 0.13% and 0.37%; Extracted (Rattus norvegicus [17]): 44.1%; Parent compound (Rattus norvegicus [17]): 18%; Total radioactivity (Rattus norvegicus [26]): 14.2%; Biodistribution (Rattus norvegicus [27]): 1.97%; Extracted (Rattus norvegicus [28]): 42.3%; Parent compound (Rattus norvegicus [28]): 25.3%; Total radioactivity (Rattus norvegicus [29]): 2.5%
Nc1c(I)cc(I)c(CCC(=O)OCC(COC(=O)CCc2c(I)cc(I)c(N)c2I)OC(=O)CCc2c(I)cc(I)c(N)c2I)c1I | 2.64 | 0.05 | 13.8 | 2.15 | 1.93 | 0.44% and 8.02% | 94.5 | 0.19 | 10.4 | 0.82 | 75.5 | 6.69 | 10.5 | 34.5 | 29.6 | 20.2 | 60.5 | 10.38 | 38.4 | 6.63 | Radioactivity (Rattus norvegicus [5]): 86.2; Total radioactivity (Rattus norvegicus [8]): 3.2% and 4.1%; Extracted (Rattus norvegicus [9]): 89%; Extracted (Rattus norvegicus [10]): 91.1%; Parent compound (Rattus norvegicus [10]): 96.5%; Extracted (Rattus norvegicus [17]): 83.3%; Parent compound (Rattus norvegicus [17]): 68.2%; Total radioactivity (Rattus norvegicus [26]): 27.6%; Biodistribution (Rattus norvegicus [27]): 1.71%; Extracted (Rattus norvegicus [28]): 94.8%; Parent compound (Rattus norvegicus [28]): 97.3%; Total radioactivity (Rattus norvegicus [29]): 18.3%
Nc1c(I)cc(I)c(CCCCCCCCCCCC(=O)OCC(COC(=O)CCCCCCCCCCCc2c(I)cc(I)c(N)c2I)OC(=O)CCCCCCCCCCCc2c(I)cc(I)c(N)c2I)c1I | 0.09 | 0.07 | 40.6 | 1.46 | 2.67 | 0.6% and 6.94% | 24.1 | 0.05 | 5.24 | 0.65 | 45.7 | 1.13 | 30.2 | 33.6 | 12.7 | 5.8 | 53.8 | 5.24 | 27.2 | 0.67 | Total radioactivity (Rattus norvegicus [8]): 5.5% and 12.6%; Biodistribution (Rattus norvegicus [14]): 0.1% and 0.71%; Total radioactivity (Rattus norvegicus [26]): 6.2%; Biodistribution (Rattus norvegicus [27]): 0.91%; Extracted (Rattus norvegicus [28]): 76.5%; Parent compound (Rattus norvegicus [28]): 68.8%; Total radioactivity (Rattus norvegicus [29]): 24.4%

Source: ChEMBL document CHEMBL1123382, “Potential tumor- or organ-imaging agents. 27. Polyiodinated 1,3-disubstituted and 1,2,3-trisubstituted triacylglycerols” (J Med Chem, 1986)
